In ChEMBL document CHEMBL3632567, “Selective Allosteric Antagonists for the G Protein-Coupled Receptor GPRC6A Based on the 2-Phenylindole Privileged Structure Scaffold” (J Med Chem, 2015):

Columns and labels:
[1] = molecular target: T1, G-protein coupled receptor family C group 6 member A (Mus musculus, UniProt Q8K4Z6); assay: Antagonist activity at mouse GPRC6A receptor expressed in HEK293 cells assessed as inhibition of L-ornithine-induced inositol monophosphate accumulation after 1 hr by FRET assay; assay type: functional, cell-based
T1 sequence (Q8K4Z6 whole entry): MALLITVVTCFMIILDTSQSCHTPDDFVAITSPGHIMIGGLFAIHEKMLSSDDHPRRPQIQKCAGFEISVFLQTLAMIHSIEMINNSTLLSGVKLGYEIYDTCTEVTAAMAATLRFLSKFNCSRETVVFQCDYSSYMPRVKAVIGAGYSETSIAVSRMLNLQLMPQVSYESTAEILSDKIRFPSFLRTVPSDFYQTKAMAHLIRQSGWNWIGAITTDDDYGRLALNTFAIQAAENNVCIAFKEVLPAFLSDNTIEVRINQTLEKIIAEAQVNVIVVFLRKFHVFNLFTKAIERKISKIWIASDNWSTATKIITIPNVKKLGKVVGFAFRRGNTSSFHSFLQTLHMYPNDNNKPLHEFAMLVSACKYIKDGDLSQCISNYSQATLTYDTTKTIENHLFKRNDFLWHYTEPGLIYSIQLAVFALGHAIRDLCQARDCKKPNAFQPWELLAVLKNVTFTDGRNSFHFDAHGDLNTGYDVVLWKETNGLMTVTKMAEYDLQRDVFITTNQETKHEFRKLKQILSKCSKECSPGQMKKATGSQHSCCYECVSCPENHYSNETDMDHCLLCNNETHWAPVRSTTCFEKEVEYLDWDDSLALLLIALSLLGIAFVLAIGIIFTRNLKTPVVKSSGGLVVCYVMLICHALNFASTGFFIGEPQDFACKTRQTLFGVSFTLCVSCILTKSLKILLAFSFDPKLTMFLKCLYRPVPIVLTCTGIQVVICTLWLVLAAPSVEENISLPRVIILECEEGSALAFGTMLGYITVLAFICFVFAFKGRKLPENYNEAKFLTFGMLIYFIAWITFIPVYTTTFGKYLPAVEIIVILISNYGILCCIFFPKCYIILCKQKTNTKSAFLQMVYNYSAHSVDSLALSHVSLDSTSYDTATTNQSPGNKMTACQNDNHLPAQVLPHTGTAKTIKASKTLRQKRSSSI
Procedure, shortened: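 HEK-293T cells transiently co-transfected (Lipofectamine 2000, 48 h before assay) with mouse GPRC6A and Gq(G66D), 1:1, 12,500 cells/well on poly-D-lysine. Cells washed twice in HBSS/HEPES/BSA pH 7.4, then 1 h at 37 °C with compounds (up to 400 µM, 2% DMSO final) plus 500 µM L-ornithine in LiCl Ligand Buffer. IP1 read by HTRF; curves triplicate, ≥3 experiments; relative potency = IC50(reference)/IC50 × 100.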

[2] = molecular target: T2, G-protein coupled receptor family C group 6 member A (Mus musculus) (UniProt Q8K4Z6); assay: Relative antagonist potency at mouse GPRC6A receptor expressed in HEK293 cells assessed as L-ornithine-induced inositol monophosphate accumulation after 1 hr by FRET assay relative to 2-[methyl-(2-morpholino-2-oxo-ethyl)amino]-1-(2-phenyl-1H-indol-3-yl)ethanone
T2 sequence (whole entry): T1 sequence (Q8K4Z6 whole entry)

[3] = molecular target: Metabotropic glutamate receptor 5 (Rattus norvegicus, UniProt P31424); assay: Antagonist activity at rat mGluR5 expressed in CHO cells assessed as inhibition of L-glutamate-induced inositol monophosphate accumulation after 1 hr by FRET assay; assay type: functional, cell-based
Chain of Metabotropic glutamate receptor 5 (P31424 whole entry): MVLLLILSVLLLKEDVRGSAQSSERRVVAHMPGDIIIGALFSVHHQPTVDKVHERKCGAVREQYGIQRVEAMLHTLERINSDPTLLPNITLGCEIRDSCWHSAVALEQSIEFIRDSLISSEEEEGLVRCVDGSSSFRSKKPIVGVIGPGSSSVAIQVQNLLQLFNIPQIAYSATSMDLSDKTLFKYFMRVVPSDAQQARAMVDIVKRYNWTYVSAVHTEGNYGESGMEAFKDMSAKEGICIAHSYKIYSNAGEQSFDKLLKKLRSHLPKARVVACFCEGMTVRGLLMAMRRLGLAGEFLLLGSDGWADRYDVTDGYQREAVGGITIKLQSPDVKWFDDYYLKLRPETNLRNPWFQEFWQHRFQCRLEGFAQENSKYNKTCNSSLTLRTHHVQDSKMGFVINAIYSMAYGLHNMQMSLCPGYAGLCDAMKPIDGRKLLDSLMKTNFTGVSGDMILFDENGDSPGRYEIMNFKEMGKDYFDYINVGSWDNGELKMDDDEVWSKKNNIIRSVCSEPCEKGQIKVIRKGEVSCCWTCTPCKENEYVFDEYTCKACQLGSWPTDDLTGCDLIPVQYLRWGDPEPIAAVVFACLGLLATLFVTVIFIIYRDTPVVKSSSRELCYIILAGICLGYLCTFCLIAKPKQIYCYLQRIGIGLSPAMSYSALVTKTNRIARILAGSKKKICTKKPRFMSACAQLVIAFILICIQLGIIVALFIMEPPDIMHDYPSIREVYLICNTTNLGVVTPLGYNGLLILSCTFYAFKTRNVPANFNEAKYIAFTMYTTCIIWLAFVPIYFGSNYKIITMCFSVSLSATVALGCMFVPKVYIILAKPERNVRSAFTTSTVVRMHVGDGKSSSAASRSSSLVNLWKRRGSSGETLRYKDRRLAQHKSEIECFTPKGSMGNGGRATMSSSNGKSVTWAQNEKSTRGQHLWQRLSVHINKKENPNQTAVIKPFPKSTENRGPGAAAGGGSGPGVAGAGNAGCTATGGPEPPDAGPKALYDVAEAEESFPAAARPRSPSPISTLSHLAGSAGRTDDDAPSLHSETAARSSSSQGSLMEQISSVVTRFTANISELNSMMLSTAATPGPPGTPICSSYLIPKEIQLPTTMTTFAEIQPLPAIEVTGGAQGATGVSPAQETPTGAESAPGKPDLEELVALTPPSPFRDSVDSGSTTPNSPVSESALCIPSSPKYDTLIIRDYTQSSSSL
Procedure, shortened: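 CHO cells stably expressing rat mGluR5, kept in DMEM with 10% dialyzed FBS and 1% L-proline, 37 °C, 5% CO2. After two washes in HBSS/HEPES/BSA pH 7.4, cells were stimulated 1 h at 37 °C with 100 µM L-glutamate and compounds (2% DMSO final) in LiCl Ligand Buffer. IP1 accumulation by HTRF; triplicate curves, ≥3 experiments.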

[4] = molecular target: T3, 5-hydroxytryptamine receptor 2C (Homo sapiens, UniProt P28335); assay: Antagonist activity at human 5HT2C receptor expressed in HEK293 cells assessed as inhibition of serotonin-induced inositol monophosphate accumulation after 1 hr by FRET assay; assay type: functional, cell-based
T3 sequence (P28335 whole entry): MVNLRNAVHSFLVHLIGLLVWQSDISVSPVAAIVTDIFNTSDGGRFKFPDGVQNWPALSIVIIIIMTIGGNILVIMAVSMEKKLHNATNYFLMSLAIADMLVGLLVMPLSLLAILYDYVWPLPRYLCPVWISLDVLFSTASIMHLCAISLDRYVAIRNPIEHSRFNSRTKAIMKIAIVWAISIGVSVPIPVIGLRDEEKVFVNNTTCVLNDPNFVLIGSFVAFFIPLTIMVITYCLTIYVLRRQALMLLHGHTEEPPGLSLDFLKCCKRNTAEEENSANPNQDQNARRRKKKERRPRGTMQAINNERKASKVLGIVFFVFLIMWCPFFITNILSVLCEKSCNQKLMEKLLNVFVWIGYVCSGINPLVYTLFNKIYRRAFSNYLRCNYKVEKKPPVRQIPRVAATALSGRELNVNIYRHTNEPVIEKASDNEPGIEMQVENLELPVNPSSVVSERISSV
Procedure, shortened: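 HEK-293T cells transiently transfected with human 5-HT2C (0.25 µg DNA/well), seeded 12,500/well 48 h before assay. After two HBSS/HEPES/BSA pH 7.4 washes, compounds in 2% DMSO final with 1 µM serotonin in Ligand Buffer (1 mM CaCl2, 1 mM MgCl2, LiCl, pH 7.4) applied 1 h at 37 °C. Lysate IP1 measured by HTRF (665/615 nm ratio vs standard); pIC50 by nonlinear regression, triplicate, ≥3 experiments.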

[5] = molecular target: Muscarinic acetylcholine receptor M3 (Homo sapiens, UniProt P20309); assay: Antagonist activity at human muscarinic M3 receptor expressed in HEK293 cells assessed as inhibition of carbachol-induced inositol monophosphate accumulation after 1 hr by FRET assay; assay type: functional, cell-based
Chain of Muscarinic acetylcholine receptor M3 (P20309 whole entry): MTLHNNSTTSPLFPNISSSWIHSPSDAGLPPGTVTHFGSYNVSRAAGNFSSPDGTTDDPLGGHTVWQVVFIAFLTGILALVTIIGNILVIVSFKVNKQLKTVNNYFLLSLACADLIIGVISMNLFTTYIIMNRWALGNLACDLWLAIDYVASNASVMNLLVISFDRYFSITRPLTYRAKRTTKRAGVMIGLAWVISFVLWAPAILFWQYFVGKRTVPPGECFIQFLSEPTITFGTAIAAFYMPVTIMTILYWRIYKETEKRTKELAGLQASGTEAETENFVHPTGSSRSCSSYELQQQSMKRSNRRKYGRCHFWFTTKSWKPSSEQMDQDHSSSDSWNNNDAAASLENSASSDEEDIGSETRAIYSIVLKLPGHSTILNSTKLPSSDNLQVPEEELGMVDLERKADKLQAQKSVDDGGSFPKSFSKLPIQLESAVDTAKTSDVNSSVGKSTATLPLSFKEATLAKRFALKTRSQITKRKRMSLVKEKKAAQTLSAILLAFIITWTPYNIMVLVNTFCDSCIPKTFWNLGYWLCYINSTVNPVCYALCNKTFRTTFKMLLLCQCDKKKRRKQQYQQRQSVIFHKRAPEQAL
Procedure, shortened: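 HEK-293T cells transfected with empty pCIneo to use their native human M3 receptors, 12,500/well, assayed 48 h later. After two HBSS/HEPES/BSA pH 7.4 washes, cells were stimulated 1 h at 37 °C with 1 mM carbachol plus compounds (2% DMSO final) in LiCl-containing Ligand Buffer. IP1 quantified by HTRF against standard; triplicate curves, at least three experiments.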

[6] = molecular target: T4, Extracellular calcium-sensing receptor (Rattus norvegicus, UniProt P48442); assay: Antagonist activity at rat CaSR expressed in HEK293 cells assessed as inhibition of Ca2+-induced inositol monophosphate accumulation after 30 min by FRET assay
T4 sequence (P48442 whole entry): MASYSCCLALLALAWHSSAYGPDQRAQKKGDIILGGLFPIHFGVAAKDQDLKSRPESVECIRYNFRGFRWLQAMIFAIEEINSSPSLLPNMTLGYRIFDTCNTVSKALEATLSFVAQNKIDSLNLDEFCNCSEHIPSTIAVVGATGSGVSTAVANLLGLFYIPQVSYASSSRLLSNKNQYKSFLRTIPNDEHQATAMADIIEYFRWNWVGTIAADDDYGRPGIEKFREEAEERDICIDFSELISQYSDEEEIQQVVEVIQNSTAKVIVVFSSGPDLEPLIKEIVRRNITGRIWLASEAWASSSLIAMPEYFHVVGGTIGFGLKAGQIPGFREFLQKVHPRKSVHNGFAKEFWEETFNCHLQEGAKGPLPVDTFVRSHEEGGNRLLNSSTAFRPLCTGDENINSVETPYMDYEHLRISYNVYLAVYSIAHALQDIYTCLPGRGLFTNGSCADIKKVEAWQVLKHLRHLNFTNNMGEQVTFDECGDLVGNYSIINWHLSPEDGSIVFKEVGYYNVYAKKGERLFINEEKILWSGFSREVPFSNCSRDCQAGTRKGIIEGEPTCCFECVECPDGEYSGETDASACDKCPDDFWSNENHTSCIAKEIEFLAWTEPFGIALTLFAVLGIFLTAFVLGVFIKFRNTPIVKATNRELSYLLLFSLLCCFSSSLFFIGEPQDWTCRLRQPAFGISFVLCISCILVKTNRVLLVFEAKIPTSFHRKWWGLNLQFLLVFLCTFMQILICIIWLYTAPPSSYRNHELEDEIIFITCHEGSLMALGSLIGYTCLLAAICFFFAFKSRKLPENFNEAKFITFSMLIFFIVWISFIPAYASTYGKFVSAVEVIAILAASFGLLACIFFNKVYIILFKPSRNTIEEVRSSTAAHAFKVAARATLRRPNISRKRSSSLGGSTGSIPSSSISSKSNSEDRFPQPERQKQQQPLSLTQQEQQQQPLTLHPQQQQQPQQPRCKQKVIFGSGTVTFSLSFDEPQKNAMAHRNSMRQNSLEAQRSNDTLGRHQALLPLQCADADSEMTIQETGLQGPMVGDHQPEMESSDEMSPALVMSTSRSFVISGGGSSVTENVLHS

IC50 [1]	Relative potency [2]	IC50 [3]	IC50 [4]	IC50 [5]	IC50 [6]	Structure (SMILES)
57.3 µM	38					CN(CC(=O)c1c(-c2ccccc2)[nH]c2ccccc12)CC(=O)N1CCCC1
21.3 µM	103					CN(CC(=O)c1c(-c2ccc(F)cc2)[nH]c2ccccc12)CC(=O)N1CCOCC1
> 400 µM	< 6					CN(CC(=O)N1CCOCC1)C(=O)c1c(-c2ccccc2)[nH]c2ccccc12
9.33 µM		41.7 µM	51.3 µM	4.17 µM	56.2 µM	COc1ccc(-c2[nH]c3ccccc3c2C(=O)CN(C)CC(=O)N2CCOCC2)cc1
6.17 µM		269 µM	269 µM	58 µM	347 µM	CN(CCN1CCOCC1)CC(=O)c1c(-c2ccccc2)[nH]c2ccccc12
21.9 µM		224 µM	214 µM	27.5 µM	316 µM	CN(CC(=O)c1c(-c2ccccc2)[nH]c2ccccc12)CC(=O)N1CCOCC1
66.1 µM	33					COc1ccc2[nH]c(-c3ccccc3)c(C(=O)CN(C)CC(=O)N3CCOCC3)c2c1
39.8 µM	55					CN(CC(=O)c1c(-c2ccccc2)[nH]c2ccc(F)cc12)CC(=O)N1CCOCC1

More lines, now with the values behind:

Structure (SMILES)	IC50 [1]	Relative potency [2]	IC50 [3]	IC50 [4]	IC50 [5]	IC50 [6]
CN(CC(=O)N1CCOCC1)CC(O)c1c(-c2ccccc2)[nH]c2ccccc12 (centres undefined)	> 400 µM	< 6				
O=C(CNCC(=O)N1CCOCC1)c1c(-c2ccccc2)[nH]c2ccccc12	256 µM	9				
CN(CC(=O)c1c[nH]c2ccccc12)CC(=O)N1CCOCC1	> 400 µM	< 6				
CN(CC(=O)c1c(-c2ccco2)[nH]c2ccccc12)CC(=O)N1CCOCC1	248 µM	9				
CN(CCc1c(-c2ccccc2)[nH]c2ccccc12)CC(=O)N1CCOCC1	132 µM	17				
CN(CC(=O)c1c(CO)[nH]c2ccccc12)CC(=O)N1CCOCC1	> 400 µM	< 6				
CN(CC(=O)c1c(-c2ccccc2)[nH]c2ccc(CC(=O)N(C)C)cc12)CC(=O)N1CCOCC1	> 400 µM	< 6				
O=C(CN1CCCC(C(=O)N2CCOCC2)C1)c1c(-c2ccccc2)[nH]c2ccccc12 (centres undefined)	5.5 µM		263 µM	209 µM	51.3 µM	240 µM
